The structures appear in SMILES notation. Values after ≈ are worked out from the molar mass of the structure shown. Active and inactive are the calls of the source. The rule behind the calls is not given here.

The test system of one experiment is Escherichia coli. In words: Antibacterial activity against Escherichia coli ATCC 35218.
Conditions: not given
It is filed as functional.
With `CCC(=O)O/N=C(/C)N1N=C(c2ccccc2)CC1OC` (stereo not given), the MIC was found to be 12.5 µg/mL (≈ 43.2 µM).
The molecule `CC1=NN(/C(C)=N\OC(=O)c2ccccc2Cl)C(c2ccc(OCc3ccc(F)cc3)cc2)C1` (stereo not given) had an MIC of 50 µg/mL (≈ 104 µM).
In the case of `COC1CC(c2ccccc2)=NN1/C(C)=N\OC(=O)c1ccc(Cl)cc1` (stereo not given), the MIC came to 6.25 µg/mL (≈ 16.8 µM).
Take `CC1=NN(/C(C)=N\OC(=O)c2ccc(F)cc2)C(c2ccc(OCc3ccc(F)cc3)cc2)C1` (stereo not given): the MIC came to 50 µg/mL (≈ 108 µM).
The molecule `CC1=NN(/C(C)=N\OC(=O)c2ccc(C(F)(F)F)cc2)C(c2ccc(OCc3ccc(F)cc3)cc2)C1` (stereo not given) returned an MIC of 25 µg/mL (≈ 48.7 µM).
`CC1=NN(/C(C)=N\OC(=O)c2ccc(F)cc2)C(c2ccccc2OCc2ccc(F)cc2)C1` (stereo not given): the MIC was > 50 µg/mL.
In the case of `CC1=NN(/C(C)=N\OC(=O)c2ccc(Cl)cc2Cl)C(c2ccc(OCc3ccc(F)cc3)cc2)C1` (stereo not given), the MIC was found to be 12.5 µg/mL (≈ 24.3 µM).
With `C/C(=N/OC(=O)c1ccccc1[N+](=O)[O-])N1N=C(c2ccc(Cl)cc2Cl)CC1c1ccc(C(F)(F)F)cc1` (stereo not given), the MIC is 50 µg/mL (≈ 88.4 µM).
The same measure, in the same setting: to `CCC(=O)O/N=C(/C)N1N=C(c2ccc(Cl)cc2Cl)CC1c1ccc(C(F)(F)F)cc1` (stereo not given) belongs 50 µg/mL (≈ 106 µM); to `CC1=NN(/C(C)=N\OC(=O)c2ccccc2F)C(c2ccc(OCc3ccc(F)cc3)cc2)C1` (stereo not given), 50 µg/mL (≈ 108 µM).
For the molecule `COC1CC(c2ccccc2)=NN1/C(C)=N\OC(=O)/C=C/c1ccccc1` (stereo not given), the MIC amounted to 6.25 µg/mL (≈ 17.2 µM).
For the molecule `COC1CC(c2ccccc2)=NN1/C(C)=N\OC(=O)c1ccccc1[N+](=O)[O-]` (stereo not given), the MIC is 6.25 µg/mL (≈ 16.3 µM).
Molecule `C/C(=N/OC(=O)c1ccc(Cl)cc1)N1N=C(c2ccc(Cl)cc2Cl)CC1c1ccc(C(F)(F)F)cc1` (stereo not given) showed an MIC of 50 µg/mL (≈ 90.1 µM).
Regarding `NC[C@H]1O[C@H](O[C@H]2[C@H](O)[C@@H](O[C@H]3O[C@H](CO)[C@@H](O)[C@H](N)[C@H]3O)[C@H](N)C[C@@H]2N)[C@H](O)[C@@H](O)[C@@H]1O` [KANAMYCIN], the MIC was determined as 1.56 µg/mL (≈ 3.22 µM).

Another experiment relates to Pseudomonas fluorescens. In words: Antibacterial activity against Pseudomonas fluorescens ATCC 13525. Type of experiment: functional.
Conditions: not given
`CCC(=O)O/N=C(/C)N1N=C(c2ccccc2)CC1OC` (stereo not given): the MIC was determined as 12.5 µg/mL (≈ 43.2 µM).
Turning to `CC1=NN(/C(C)=N\OC(=O)c2ccccc2Cl)C(c2ccc(OCc3ccc(F)cc3)cc2)C1` (stereo not given), the MIC is 50 µg/mL (≈ 104 µM).
As to `COC1CC(c2ccccc2)=NN1/C(C)=N\OC(=O)c1ccc(Cl)cc1` (stereo not given), the MIC worked out at 6.25 µg/mL (≈ 16.8 µM).
Consider `CC1=NN(/C(C)=N\OC(=O)c2ccc(F)cc2)C(c2ccc(OCc3ccc(F)cc3)cc2)C1` (stereo not given), for which the MIC stood at 50 µg/mL (≈ 108 µM).
As for `CC1=NN(/C(C)=N\OC(=O)c2ccc(C(F)(F)F)cc2)C(c2ccc(OCc3ccc(F)cc3)cc2)C1` (stereo not given), the MIC was determined as 25 µg/mL (≈ 48.7 µM).
Still for that read-out and setting: to `CC1=NN(/C(C)=N\OC(=O)c2ccc(F)cc2)C(c2ccccc2OCc2ccc(F)cc2)C1` (stereo not given) belongs > 50 µg/mL; to `CC1=NN(/C(C)=N\OC(=O)c2ccc(Cl)cc2Cl)C(c2ccc(OCc3ccc(F)cc3)cc2)C1` (stereo not given), 50 µg/mL (≈ 97.2 µM); to `C/C(=N/OC(=O)c1ccccc1[N+](=O)[O-])N1N=C(c2ccc(Cl)cc2Cl)CC1c1ccc(C(F)(F)F)cc1` (stereo not given), 50 µg/mL (≈ 88.4 µM).
Still for that read-out and setting: to `CCC(=O)O/N=C(/C)N1N=C(c2ccc(Cl)cc2Cl)CC1c1ccc(C(F)(F)F)cc1` (stereo not given) belongs 50 µg/mL (≈ 106 µM); to `CC1=NN(/C(C)=N\OC(=O)c2ccccc2F)C(c2ccc(OCc3ccc(F)cc3)cc2)C1` (stereo not given), 25 µg/mL (≈ 53.9 µM).
Molecule `COC1CC(c2ccccc2)=NN1/C(C)=N\OC(=O)/C=C/c1ccccc1` (stereo not given) registered an MIC of 3.12 µg/mL (≈ 8.6 µM).
Regarding `COC1CC(c2ccccc2)=NN1/C(C)=N\OC(=O)c1ccccc1[N+](=O)[O-]` (stereo not given), the MIC turned out to be 12.5 µg/mL (≈ 32.7 µM).
Regarding `C/C(=N/OC(=O)c1ccc(Cl)cc1)N1N=C(c2ccc(Cl)cc2Cl)CC1c1ccc(C(F)(F)F)cc1` (stereo not given), the MIC came out at 50 µg/mL (≈ 90.1 µM).
As to `NC[C@H]1O[C@H](O[C@H]2[C@H](O)[C@@H](O[C@H]3O[C@H](CO)[C@@H](O)[C@H](N)[C@H]3O)[C@H](N)C[C@@H]2N)[C@H](O)[C@@H](O)[C@@H]1O` [KANAMYCIN], the MIC came out at 3.12 µg/mL (≈ 6.45 µM).

The test system of a further experiment is Pseudomonas aeruginosa. In words: Antibacterial activity against Pseudomonas aeruginosa ATCC 13525. Type of experiment: functional, organism-based.
Conditions: not given
An outline of the steps: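 Broth microdilution in MH medium with an inoculum of about 10⁵ cfu/mL. Compounds were serially diluted from a DMSO stock and incubated 24 h at 37 °C. MIC was read visually, then confirmed colorimetrically: MTT (2 mg/mL in PBS, pH 7.4) was added for 4–5 h at room temperature, the dye was extracted with isopropanol/5% 1 mol/L HCl for 12 h, and OD was read at 550 nm.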
As to `CC1=NN(/C(C)=N\OC(=O)c2ccccc2Cl)C(c2ccc(OCc3ccc(F)cc3)cc2)C1` (stereo not given), the outcome was Active.
As to `CC1=NN(/C(C)=N\OC(=O)c2ccc(F)cc2)C(c2ccc(OCc3ccc(F)cc3)cc2)C1` (stereo not given), the outcome was Active.
Still for that read-out and setting: in the case of `CC1=NN(/C(C)=N\OC(=O)c2ccc(C(F)(F)F)cc2)C(c2ccc(OCc3ccc(F)cc3)cc2)C1` (stereo not given) it was “Active”.
Consider `CC1=NN(/C(C)=N\OC(=O)c2ccc(F)cc2)C(c2ccccc2OCc2ccc(F)cc2)C1` (stereo not given), for which the result was Active.
The same measure, in the same setting: in the case of `CC1=NN(/C(C)=N\OC(=O)c2ccc(Cl)cc2Cl)C(c2ccc(OCc3ccc(F)cc3)cc2)C1` (stereo not given) it was “Active”.
For `C/C(=N/OC(=O)c1ccccc1[N+](=O)[O-])N1N=C(c2ccc(Cl)cc2Cl)CC1c1ccc(C(F)(F)F)cc1` (stereo not given), the outcome was Active.
On the same count and under the same terms, in the case of `CCC(=O)O/N=C(/C)N1N=C(c2ccc(Cl)cc2Cl)CC1c1ccc(C(F)(F)F)cc1` (stereo not given) it was “Active”.
As for `CC1=NN(/C(C)=N\OC(=O)c2ccccc2F)C(c2ccc(OCc3ccc(F)cc3)cc2)C1` (stereo not given), the outcome was Active.
Consider `C/C(=N/OC(=O)c1ccc(Cl)cc1)N1N=C(c2ccc(Cl)cc2Cl)CC1c1ccc(C(F)(F)F)cc1` (stereo not given), for which the outcome was Active.

The subject of another experiment is Bacillus subtilis. In words: microbe, parasite or virus in culture. Particulars: ATCC 6633. It is filed as functional.
In the case of `CCC(=O)O/N=C(/C)N1N=C(c2ccccc2)CC1OC` (stereo not given), the MIC was 12.5 µg/mL (≈ 43.2 µM).
On the same count and under the same terms, to `CC1=NN(/C(C)=N\OC(=O)c2ccccc2Cl)C(c2ccc(OCc3ccc(F)cc3)cc2)C1` (stereo not given) belongs 50 µg/mL (≈ 104 µM); to `COC1CC(c2ccccc2)=NN1/C(C)=N\OC(=O)c1ccc(Cl)cc1` (stereo not given), 3.12 µg/mL (≈ 8.4 µM).
On to `CC1=NN(/C(C)=N\OC(=O)c2ccc(F)cc2)C(c2ccc(OCc3ccc(F)cc3)cc2)C1` (stereo not given), for which the MIC is 50 µg/mL (≈ 108 µM).
On the same count and under the same terms, in the case of `CC1=NN(/C(C)=N\OC(=O)c2ccc(C(F)(F)F)cc2)C(c2ccc(OCc3ccc(F)cc3)cc2)C1` (stereo not given) it was 25 µg/mL (≈ 48.7 µM); in that of `CC1=NN(/C(C)=N\OC(=O)c2ccc(F)cc2)C(c2ccccc2OCc2ccc(F)cc2)C1` (stereo not given), > 50 µg/mL; in that of `CC1=NN(/C(C)=N\OC(=O)c2ccc(Cl)cc2Cl)C(c2ccc(OCc3ccc(F)cc3)cc2)C1` (stereo not given), 12.5 µg/mL (≈ 24.3 µM).
Same read-out and setting: to `C/C(=N/OC(=O)c1ccccc1[N+](=O)[O-])N1N=C(c2ccc(Cl)cc2Cl)CC1c1ccc(C(F)(F)F)cc1` (stereo not given) belongs 50 µg/mL (≈ 88.4 µM); to `CCC(=O)O/N=C(/C)N1N=C(c2ccc(Cl)cc2Cl)CC1c1ccc(C(F)(F)F)cc1` (stereo not given), 50 µg/mL (≈ 106 µM); to `CC1=NN(/C(C)=N\OC(=O)c2ccccc2F)C(c2ccc(OCc3ccc(F)cc3)cc2)C1` (stereo not given), 25 µg/mL (≈ 53.9 µM).
Regarding `COC1CC(c2ccccc2)=NN1/C(C)=N\OC(=O)/C=C/c1ccccc1` (stereo not given), the MIC worked out at 1.56 µg/mL (≈ 4.3 µM).
`COC1CC(c2ccccc2)=NN1/C(C)=N\OC(=O)c1ccccc1[N+](=O)[O-]` (stereo not given) yielded an MIC of 6.25 µg/mL (≈ 16.3 µM).
Molecule `C/C(=N/OC(=O)c1ccc(Cl)cc1)N1N=C(c2ccc(Cl)cc2Cl)CC1c1ccc(C(F)(F)F)cc1` (stereo not given) yielded an MIC of 12.5 µg/mL (≈ 22.5 µM).
The molecule `NC[C@H]1O[C@H](O[C@H]2[C@H](O)[C@@H](O[C@H]3O[C@H](CO)[C@@H](O)[C@H](N)[C@H]3O)[C@H](N)C[C@@H]2N)[C@H](O)[C@@H](O)[C@@H]1O` [KANAMYCIN] had an MIC of 0.39 µg/mL (≈ 0.805 µM).

The test system of another experiment is Staphylococcus aureus. In words: Antibacterial activity against Staphylococcus aureus ATCC 6538. It is filed as functional.
Conditions: not given
As for `CCC(=O)O/N=C(/C)N1N=C(c2ccccc2)CC1OC` (stereo not given), the MIC was determined as 25 µg/mL (≈ 86.4 µM).
Turning to `CC1=NN(/C(C)=N\OC(=O)c2ccccc2Cl)C(c2ccc(OCc3ccc(F)cc3)cc2)C1` (stereo not given), the MIC turned out to be 12.5 µg/mL (≈ 26 µM).
As for `COC1CC(c2ccccc2)=NN1/C(C)=N\OC(=O)c1ccc(Cl)cc1` (stereo not given), the MIC turned out to be 25 µg/mL (≈ 67.2 µM).
`CC1=NN(/C(C)=N\OC(=O)c2ccc(F)cc2)C(c2ccc(OCc3ccc(F)cc3)cc2)C1` (stereo not given) gave an MIC of 50 µg/mL (≈ 108 µM).
In the case of `CC1=NN(/C(C)=N\OC(=O)c2ccc(C(F)(F)F)cc2)C(c2ccc(OCc3ccc(F)cc3)cc2)C1` (stereo not given), the MIC was 50 µg/mL (≈ 97.4 µM).
As to `CC1=NN(/C(C)=N\OC(=O)c2ccc(F)cc2)C(c2ccccc2OCc2ccc(F)cc2)C1` (stereo not given), the MIC is > 50 µg/mL.
`CC1=NN(/C(C)=N\OC(=O)c2ccc(Cl)cc2Cl)C(c2ccc(OCc3ccc(F)cc3)cc2)C1` (stereo not given): the MIC turned out to be 12.5 µg/mL (≈ 24.3 µM).
Still for that read-out and setting: in the case of `C/C(=N/OC(=O)c1ccccc1[N+](=O)[O-])N1N=C(c2ccc(Cl)cc2Cl)CC1c1ccc(C(F)(F)F)cc1` (stereo not given) it was 50 µg/mL (≈ 88.4 µM).
Molecule `CCC(=O)O/N=C(/C)N1N=C(c2ccc(Cl)cc2Cl)CC1c1ccc(C(F)(F)F)cc1` (stereo not given) yielded an MIC of 50 µg/mL (≈ 106 µM).
Regarding `CC1=NN(/C(C)=N\OC(=O)c2ccccc2F)C(c2ccc(OCc3ccc(F)cc3)cc2)C1` (stereo not given), the MIC is 50 µg/mL (≈ 108 µM).
`COC1CC(c2ccccc2)=NN1/C(C)=N\OC(=O)/C=C/c1ccccc1` (stereo not given) showed an MIC of 12.5 µg/mL (≈ 34.4 µM).
For the molecule `COC1CC(c2ccccc2)=NN1/C(C)=N\OC(=O)c1ccccc1[N+](=O)[O-]` (stereo not given), the MIC came to 12.5 µg/mL (≈ 32.7 µM).
Same read-out and setting: in the case of `C/C(=N/OC(=O)c1ccc(Cl)cc1)N1N=C(c2ccc(Cl)cc2Cl)CC1c1ccc(C(F)(F)F)cc1` (stereo not given) it was 50 µg/mL (≈ 90.1 µM); in that of `NC[C@H]1O[C@H](O[C@H]2[C@H](O)[C@@H](O[C@H]3O[C@H](CO)[C@@H](O)[C@H](N)[C@H]3O)[C@H](N)C[C@@H]2N)[C@H](O)[C@@H](O)[C@@H]1O` [KANAMYCIN], 3.12 µg/mL (≈ 6.45 µM).

Values taken from ChEMBL document CHEMBL1157150, “Synthesis, structure and antibacterial activity of novel 1-(5-substituted-3-substituted-4,5-dihydropyrazol-1-yl)ethanone oxime ester derivatives” (Bioorg Med Chem, 2008).
